Compound activity deposited in PubChem BioAssay by several laboratories.
NR2E3 ag-1 = inhibitors of NR2E3-RetCOR corepressor binding, primary screen, NR2E3 agonist project, biochemical, TR-FRET, GST-NR2E3, biotin-RetCOR | Photoreceptor-specific nuclear receptor (Homo sapiens), Q9Y5X4 | 1536-well | inhibition of corepressor binding, % at 4.78 µM | actives 0.12% (n = 320,000) | AID 2300, 2010;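 active = percent inhibition above the cutoff of mean plus 3 SD of all tested compounds, set per screening campaign, cut at about 20% in these data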;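 also: 0% = DMSO wells and 100% = biotin wells as full block of FRET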
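Test system – NR2E3–RetCOR corepressor complex · Quantity – NR2E3 fusion 1.35 nM · Buffer or medium – Tris pH 7.5 · Incubation – Compound–protein incubation for 5 h at 4 °C · Technique – TR-FRET, Eu(K)-anti-GST donor, streptavidin-D2 acceptor, ex 340, em 617/671 nm · Evaluation – percent inhibition of 671/617 nm emission ratio versus biotin and DMSO controls · Plate – 1536-well format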
NR1D1 modulator = modulators of Rev-erb alpha DNA binding, primary screen, biochemical, FITC-DNA, fluorescence polarization, uHTS; Nuclear receptor subfamily 1 group D member 1 (Homo sapiens), P20393; Rev-erbα–FITC-DNA binding, 90 min; activity, % at 10 µM; actives 0.79% (n = 370,000);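 active = activity above about 14%, limit read from the data; passing the limit was not always enough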;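 also: 0% = DMSO wells with 35 nM protein and 100% = DMSO wells with 750 nM protein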
Target sequence (P20393 whole entry, looked up): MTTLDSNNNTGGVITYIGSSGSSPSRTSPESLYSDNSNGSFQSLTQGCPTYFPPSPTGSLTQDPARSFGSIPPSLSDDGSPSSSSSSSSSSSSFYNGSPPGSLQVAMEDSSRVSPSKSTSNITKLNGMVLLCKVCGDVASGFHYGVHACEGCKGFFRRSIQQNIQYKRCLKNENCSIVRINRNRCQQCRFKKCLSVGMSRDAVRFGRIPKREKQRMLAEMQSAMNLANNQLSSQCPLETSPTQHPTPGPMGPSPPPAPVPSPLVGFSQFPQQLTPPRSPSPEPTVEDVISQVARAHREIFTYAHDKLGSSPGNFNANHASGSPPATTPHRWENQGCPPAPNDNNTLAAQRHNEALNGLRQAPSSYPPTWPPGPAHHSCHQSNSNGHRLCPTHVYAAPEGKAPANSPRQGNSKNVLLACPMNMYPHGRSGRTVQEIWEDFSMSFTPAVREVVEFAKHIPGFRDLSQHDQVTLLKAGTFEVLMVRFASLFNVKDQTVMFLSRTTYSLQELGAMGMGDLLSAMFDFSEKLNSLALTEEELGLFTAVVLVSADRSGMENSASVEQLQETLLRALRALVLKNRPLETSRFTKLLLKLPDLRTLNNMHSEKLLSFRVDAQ
NR2E3 ag-2 = NR2E3 agonists in two-hybrid cells, primary screen, cell-based, luminescence, CHO-S, Gal4-NCOR/VP16-NR2E3; Photoreceptor-specific nuclear receptor (Homo sapiens), Q9Y5X4; luciferase; inhibition of corepressor binding, % at 3.98 µM; actives 0.35% (n = 360,000); AID 602229, 2012;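 active = inhibition above the mean of all tested compounds plus 3 SD, cut at about 70% in these data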;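 also: 0% = DMSO with NR2E3 transfected cells and 100% = cells lacking NR2E3 construct; higher means lower luciferase signal from less NR2E3 corepressor binding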
PG9 Ab binder = binders of HIV-1 gp120 antibody PG9, primary screen, biochemical, TR-FRET. TR-FRET gp120-PG9 antibody binding. inhibition, % at 6.7 µM. AID 624416, 2012. actives 0.43% (n = 360,000). HIV-1 gp120 / PG9 antibody interaction; in the data active = inhibition above about 8.5%
NR2E3 agonist cf = NR2E3 agonists, confirmation, biochemical, TR-FRET | shares compounds with NR2E3 ag-1 | cell-free NR2E3 corepressor release, 5 h | activation (reported as inhibition), % at 3.98 µM | actives 39% (n = 360); in the data active = activation above about 20%
PPARg-NCOR2 ctr = agonists of PPARg-NCOR2 corepressor interaction, counter-screen for NR2E3 agonist project, biochemical, TR-FRET; actives 45% (n = 360); shares compounds with NR2E3 ag-1; TR-FRET PPARg-NCOR2 coregulator interaction; AID 504787, 2011; inhibition, % at 3.98 µM; in the data active = inhibition above about 20%;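 also: 0% = DMSO vehicle and 100% = wells without protein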
PG9 binder conf = binders of anti-gp120 antibody PG9, confirmation, biochemical, TR-FRET. actives 90% (n = 1,500). AID 651571, 2012. TR-FRET PG9 antibody binding. shares compounds with PG9 Ab binder. inhibition, % at 6.7 µM; in the data active = inhibition above about 9%
PGV04 counter = binders of control antibody PGV04, counter-screen for PG9 antibody binder project, biochemical, TR-FRET, distinct HIV envelope site. shares compounds with PG9 Ab binder. TR-FRET PGV04 antibody-gp120 binding. inhibition, % at 6.7 µM. actives 95% (n = 1,500); in the data active = inhibition above about 9.5%
PG9 bind DR = small-molecule binders of antibody PG9, dose response, biochemical, TR-FRET, HIV-1 gp120 antibody; shares compounds with PG9 Ab binder; TR-FRET PG9 antibody-gp120 binding inhibition; IC50, µM; 95 tested, under 10 active; in the data active = IC50 below about 10 µM
PGV04 binding DR = binders of control antibody PGV04, dose response, counter-screen for PG9 antibody binder project, biochemical, TR-FRET, distinct HIV envelope site | shares compounds with PG9 Ab binder | TR-FRET binding to control antibody PGV04 | IC50, µM | actives 20% (n = 95) | AID 651937, 2012
PG126 binding DR = binders of control antibody PG126, dose response, counter-screen for PG9 antibody binder project, biochemical, TR-FRET, distinct HIV envelope site; shares compounds with PG9 Ab binder; TR-FRET binding to antibody PG126, counterscreen; IC50, µM; actives 20% (n = 95); AID 651939, 2012
* = called active by the depositor; i = inactive; nt = no result shown. A selection: hits, their analogues and other compounds. The true share with any hit is near 1.4%. Rule as the data show it, unless noted: active = IC50 below about 9 µM; inactive = the rest.

SMILES	NR2E3 ag-1	NR1D1 modulator	NR2E3 ag-2	PG9 Ab binder	NR2E3 agonist cf	PPARg-NCOR2 ctr	PG9 binder conf	PGV04 counter	others
N#CCCSc1ncnc2c1oc1ccccc12	21*	2	-12	20*	-2	6	46*	57*
Cc1cccn2c(=O)c3cc(C(=O)O)n(C)c3nc12	0	-5	16	1	nt	nt	nt	nt
Cc1cccc(-n2c(=S)[nH]c3c(oc4ccccc43)c2=O)c1	37*	-1	-9	16*	35*	25*	7	9.4*
Cc1ccccc1CN1CCCCC(NC(=O)c2cccc([N+](=O)[O-])c2)C1=O (stereo unspecified)	nt	2	nt	nt	nt	nt	nt	nt
N#CC(=C=[N-])C1=C(C#N)C(c2ccccc2F)C([n+]2ccccc2)C(O)(C2CC2)N1 (stereo unspecified)	29*	-3	-14	9.1*	-7	3	16*	24*
Clc1ccc([C@H]2OC[C@@]3(CNCCN4CCOCC4)CS[C@H](c4ccc(Cl)cc4)N23)cc1	nt	-2	nt	nt	nt	nt	nt	nt
Cc1ccc(NC2c3ccccc3C(=O)N2c2cccnc2)cc1 (stereo unspecified)	0	-1	2	-2	nt	nt	nt	nt
Cc1cc(N2C(=O)C(O)=C(C(=O)c3cc4ccccc4o3)C2c2cccs2)no1 (stereo unspecified)	24*	0	13	9.3*	31*	34*	28*	46*
CC(CCN1CCC(C(O)(c2ccccc2)c2ccccc2)CC1)Oc1ccc(F)cc1 (stereo unspecified)	nt	-2	nt	nt	nt	nt	nt	nt
CCOC(=O)/C(C#N)=C1/C=C(C)NC(c2ccccc2O)=N1	23*	1	20	24*	13	10	27*	34*
O=C(C1=C(O)C(=O)N(CCN2CCOCC2)C1c1cccc(Br)c1)c1cc2ccccc2o1 (stereo unspecified)	35*	-2	-21	23*	52*	57*	34*	43*
CCOc1cc(N2CCOCC2)c(OCC)cc1NC(=O)c1[nH]c(C)c(C(C)=O)c1C	2	-8	-5	-1	nt	nt	nt	nt
CCN(CC)CCN1C(=O)C(O)=C(C(=O)c2cc3ccccc3o2)C1c1cccnc1 (stereo unspecified)	28*	4	-27	24*	27*	28*	36*	46*
O=C(O)c1cc(-c2ccco2)nc2ccc(Br)cc12	34*	-6	-22	25*	26*	29*	45*	58*
Cc1cc(C)nc(N2CCC(C(=O)N(C)CCc3ccccn3)CC2)n1	nt	3	nt	nt	nt	nt	nt	nt
O=C(NCC1COCCO1)C1CCN(S(=O)(=O)c2cccs2)CC1 (stereo unspecified)	nt	-6	nt	nt	nt	nt	nt	nt
Cc1ccc(-n2c(=S)[nH]c3c(oc4ccccc43)c2=O)cc1	20*	1	-41	18*	43*	34*	17*	7	PG9 bind DR=>67;PGV04 binding DR=>67;PG126 binding DR=>67
CN(C)CCN1C(=O)C(O)=C(C(=O)c2cc3ccccc3o2)C1c1cccc(Br)c1 (stereo unspecified)	36*	6	-3	31*	36*	34*	38*	47*
CN1CCN(NC(=O)c2cc(-c3ccc(Br)s3)nc3ccccc23)CC1	26*	-1	-9	19*	16	20*	39*	68*
O=c1c2oc3ccccc3c2[nH]c(=S)n1-c1ccccc1	50*	8	-6	17*	45*	45*	14*	13*	PG9 bind DR=i;PGV04 binding DR=i;PG126 binding DR=i
c1ccc(-c2noc(-c3ccncc3)n2)nc1	4	-2	-117	-2	nt	nt	nt	nt
Cc1cc(N2C(=O)C(O)=C(C(=O)c3ccco3)C2c2ccccc2F)no1 (stereo unspecified)	28*	-4	-17	10*	12	13	9.8*	28*
CCN(CC(=O)NC(C)C)Cc1nc2c(Br)cc(Br)cc2c(=O)[nH]1	55*	5	-27	23*	56*	48*	40*	52*
Cc1ccc(C2C(C(=O)c3cc4ccccc4o3)=C(O)C(=O)N2c2cc(C)on2)cc1 (stereo unspecified)	23*	5	27	18*	28*	35*	29*	38*
N=c1c2c(-c3ccccc3)c(-c3ccccc3)n(CCc3ccccc3)c2ncn1C1CCC(O)CC1 (stereo unspecified)	nt	-3	nt	nt	nt	nt	nt	nt
O=C(O)c1cc2ccccc2c2cc(Br)ccc12	23*	0	-11	23*	19	56*	28*	36*
COc1ccc(CNC(=O)CCNS(=O)(=O)c2ccc3[nH]c(=O)oc3c2)cc1	nt	-2	nt	nt	nt	nt	nt	nt
C[C@@H]1NC(=O)N[C@@H]1CCCCCC(=O)O	76*	-10	-4	1	77*	72*	nt	nt
